Results: ChEMBL document CHEMBL1208674, “Synthesis and anti-mycobacterial evaluation of some pyrazine-2-carboxylic acid hydrazide derivatives” (Eur J Med Chem, 2010)
In brackets after ≈: the same amount, converted by molar mass.

Columns and labels:
[1] = Cytotoxicity against african green monkey Vero cells after 72 hrs by Cell titer Glo assay; assay type: cell-based; details: chlorocebus sabaeus
Summary of the method: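 VERO cells exposed to compounds for 72 h, run in parallel with the M. tuberculosis dose-response assay. Viability read by ATP-based luminescence (Cell Titer-Glo). CC50 taken from the dose-response curve by curve fitting.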

[2] = system: Mycobacterium tuberculosis; assay: Antimycobacterial activity against Mycobacterium tuberculosis H37Rv by microplate Alamar blue assay; assay type: functional, organism-based
Summary of the method: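 M. tuberculosis H37Rv (ATCC 27294) grown in BACTEC 12B medium, broth microdilution read by Alamar Blue (MABA). Ten 2-fold dilutions, typically 100 to 0.19 µg/mL. IC90 = concentration giving 90% fluorescence reduction relative to controls; IC50 at 50%. Both taken from dose-response curve by curve fitting. Run alongside a parallel VERO cytotoxicity assay.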

With `O=C(N/N=C/c1ccc(Cl)cc1)c1cnccn1` the CC50 at 72 h [1] was over 30 µg/mL, the IC50 [2] was over 100 µg/mL and the IC90 [2] was over 100 µg/mL.
Work on `COc1ccc(/C(C)=N/NC(=O)c2cnccn2)cc1` yielded a CC50 at 72 h [1] of over 30 µg/mL, an IC50 [2] of over 100 µg/mL and an IC90 [2] of over 100 µg/mL.
`COc1ccc2nc(Cl)c(/C=N/NC(=O)c3cnccn3)cc2c1` gave a CC50 at 72 h [1] of 5.37 µg/mL (≈ 15.7 µM), an IC50 [2] of over 100 µg/mL and an IC90 [2] of over 100 µg/mL.
In the case of `O=C(N/N=C/c1ccc(O)cc1)c1cnccn1`, the CC50 at 72 h [1] is reported as over 30 µg/mL, the IC50 [2] is reported as over 100 µg/mL and the IC90 [2] is reported as over 100 µg/mL.
For `Cc1ccc2nc(Cl)c(/C=N/NC(=O)c3cnccn3)cc2c1`, the CC50 at 72 h [1] was over 30 µg/mL, the IC50 [2] was over 100 µg/mL and the IC90 [2] was over 100 µg/mL.
In the case of `O=C(N/N=C/c1ccccc1O)c1cnccn1`, the CC50 at 72 h [1] is reported as 11.4 µg/mL (≈ 47.2 µM), the IC50 [2] is reported as over 100 µg/mL and the IC90 [2] is reported as over 100 µg/mL.
With `CCNC(=S)NNC(=O)c1cnccn1` the CC50 at 72 h [1] was 29.8 µg/mL (≈ 132 µM), the IC50 [2] was 11.4 µg/mL (≈ 50.5 µM) and the IC90 [2] was 16.9 µg/mL (≈ 74.9 µM).
Molecule `Nc1cccc(/C=N/NC(=O)c2cnccn2)c1` has a CC50 at 72 h [1] of over 30 µg/mL, an IC50 [2] of over 100 µg/mL and an IC90 [2] of over 100 µg/mL.
Molecule `COc1ccc(/C=N/NC(=O)c2cnccn2)cc1` has a CC50 at 72 h [1] of over 30 µg/mL, an IC50 [2] of over 100 µg/mL and an IC90 [2] of over 100 µg/mL.
`O=C(N/N=C/c1cccc(O)c1)c1cnccn1` showed a CC50 at 72 h [1] of over 30 µg/mL, an IC50 [2] of over 100 µg/mL and an IC90 [2] of over 100 µg/mL.
For `NNC(=O)c1cnccn1` [PYRAZINE CARBOXYLIC ACID HYDRAZIDE], the CC50 at 72 h [1] was over 30 µg/mL, the IC50 [2] was over 100 µg/mL and the IC90 [2] was over 100 µg/mL.
For `COc1cc(/C=N/NC(=O)c2cnccn2)ccc1O`, the CC50 at 72 h [1] was over 30 µg/mL, the IC50 [2] was over 100 µg/mL and the IC90 [2] was over 100 µg/mL.
For `C/C(=N\NC(=O)c1cnccn1)c1ccc(Br)cc1`, the CC50 at 72 h [1] was over 30 µg/mL, the IC50 [2] was over 100 µg/mL and the IC90 [2] was over 100 µg/mL.
